Assay results from ChEMBL document CHEMBL3091303, “1,3-Dialkyl-substituted tetrahydropyrimido[1,2-f]purine-2,4-diones as multiple target drugs for the potential treatment of neurodegenerative diseases” (Bioorg Med Chem, 2013).

Assays:
[1] = target: Adenosine receptor A2a (Homo sapiens, UniProt P29274); assay: Displacement of [3H]MSX-2 from human adenosine A2A receptor expressed in CHO cells; type: cell-based
How it was run: (§1)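 Radioligand binding to human receptors recombinantly expressed in Chinese hamster ovary (CHO) cells. Results are Ki, or % inhibition of radioligand binding at the indicated concentration.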

[2] = target: T1, Amine oxidase [flavin-containing] B (Homo sapiens, UniProt P27338); assay: Inhibition of human MAO-B
T1 sequence (P27338 whole entry): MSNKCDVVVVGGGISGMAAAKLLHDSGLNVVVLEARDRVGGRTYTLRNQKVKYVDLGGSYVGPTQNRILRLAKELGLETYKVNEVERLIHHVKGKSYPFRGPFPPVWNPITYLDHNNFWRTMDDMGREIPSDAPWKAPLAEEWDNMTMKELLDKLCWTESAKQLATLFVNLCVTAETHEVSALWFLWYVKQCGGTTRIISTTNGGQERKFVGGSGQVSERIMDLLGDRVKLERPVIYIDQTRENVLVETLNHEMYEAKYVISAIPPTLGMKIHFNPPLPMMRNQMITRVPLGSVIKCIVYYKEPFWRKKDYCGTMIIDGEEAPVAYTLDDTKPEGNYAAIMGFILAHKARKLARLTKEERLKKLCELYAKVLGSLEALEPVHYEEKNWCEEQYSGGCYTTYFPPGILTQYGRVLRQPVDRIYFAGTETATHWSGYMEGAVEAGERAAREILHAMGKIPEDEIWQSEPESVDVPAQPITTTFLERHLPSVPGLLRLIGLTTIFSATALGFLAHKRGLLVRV

[3] = target: T2, Adenosine receptor A3 (Homo sapiens, UniProt P0DMS8); assay: Displacement of [3H]PSB-11 from human adenosine A3 receptor expressed in CHO cells; type: cell-based
T2 sequence (P0DMS8 whole entry): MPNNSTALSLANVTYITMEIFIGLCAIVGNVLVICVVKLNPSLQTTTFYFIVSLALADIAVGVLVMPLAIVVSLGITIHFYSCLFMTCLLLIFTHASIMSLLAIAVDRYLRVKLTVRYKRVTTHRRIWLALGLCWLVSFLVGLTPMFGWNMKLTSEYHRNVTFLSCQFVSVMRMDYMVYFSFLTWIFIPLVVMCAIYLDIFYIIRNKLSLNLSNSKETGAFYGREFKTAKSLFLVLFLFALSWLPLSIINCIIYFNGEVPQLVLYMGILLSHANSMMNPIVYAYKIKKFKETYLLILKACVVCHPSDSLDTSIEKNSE

[4] = target: Adenosine receptor A2a (Rattus norvegicus, UniProt P30543); assay: Displacement of [3H]MSX-2 from adenosine A2A receptor in rat brain striatum; type: tissue-based
[5] = target: T3, Adenosine receptor A1 (Rattus norvegicus, UniProt P25099); assay: Displacement of [3H]CCPA from adenosine A1 receptor in rat brain cortex; type: tissue-based
T3 sequence (P25099 whole entry): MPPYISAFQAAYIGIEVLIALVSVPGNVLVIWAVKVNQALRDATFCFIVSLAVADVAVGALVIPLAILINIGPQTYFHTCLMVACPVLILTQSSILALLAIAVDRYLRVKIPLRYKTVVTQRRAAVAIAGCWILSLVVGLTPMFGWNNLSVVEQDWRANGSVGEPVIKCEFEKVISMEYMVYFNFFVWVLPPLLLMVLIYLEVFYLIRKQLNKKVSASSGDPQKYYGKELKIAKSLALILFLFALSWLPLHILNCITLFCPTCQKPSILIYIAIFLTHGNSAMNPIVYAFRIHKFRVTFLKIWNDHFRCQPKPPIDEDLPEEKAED
How it was run: (§2)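 Radioligand binding to rat A1 receptors in rat brain cortical membrane preparations. Values are given as Ki, or as % inhibition of radioligand binding at the indicated concentration.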

[6] = target: T4, Adenosine receptor A3 (Homo sapiens) (UniProt P0DMS8); assay: Displacement of [3H]PSB-11 from human adenosine A3 receptor expressed in CHO cells relative to control; type: cell-based; design: concentration or dose not given beside the values; conditions: concentration not given here
T4 sequence (whole entry): T2 sequence (P0DMS8 whole entry)

[7] = target: T5, Adenosine receptor A1 (Homo sapiens, UniProt P30542); assay: Displacement of [3H]CCPA from human adenosine A1 receptor expressed in CHO cells; type: cell-based; how it was run: as §1
T5 sequence (P30542 whole entry): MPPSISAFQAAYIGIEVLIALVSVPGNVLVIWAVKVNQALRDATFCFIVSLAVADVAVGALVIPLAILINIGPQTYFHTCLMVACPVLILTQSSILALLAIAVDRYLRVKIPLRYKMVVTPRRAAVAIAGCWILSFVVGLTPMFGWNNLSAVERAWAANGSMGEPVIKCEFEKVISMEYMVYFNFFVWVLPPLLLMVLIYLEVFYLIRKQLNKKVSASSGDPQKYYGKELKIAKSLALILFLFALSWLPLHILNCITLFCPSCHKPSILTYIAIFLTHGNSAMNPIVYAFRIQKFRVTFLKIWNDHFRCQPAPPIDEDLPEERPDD

[8] = target: T6, Adenosine receptor A2b (Homo sapiens, UniProt P29275); assay: Displacement of [3H]PSB-603 from human adenosine A2B receptor
T6 sequence (P29275 whole entry): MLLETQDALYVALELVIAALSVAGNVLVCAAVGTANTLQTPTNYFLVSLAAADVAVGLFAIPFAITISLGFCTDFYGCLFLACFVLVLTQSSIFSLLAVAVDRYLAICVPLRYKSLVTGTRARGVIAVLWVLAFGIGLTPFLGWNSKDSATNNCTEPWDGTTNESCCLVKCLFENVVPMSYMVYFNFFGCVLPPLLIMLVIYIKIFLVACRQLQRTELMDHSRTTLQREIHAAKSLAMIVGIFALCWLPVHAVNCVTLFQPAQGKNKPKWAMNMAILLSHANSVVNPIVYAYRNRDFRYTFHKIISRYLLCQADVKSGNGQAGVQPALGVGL

[9] = target: T7, MAO-B (amine oxidase [flavin-containing] B) (Homo sapiens, UniProt P27338); assay: Inhibition of human MAO-B at 10 uM relative to control
T7 sequence (P27338 whole entry): T1 sequence (P27338 whole entry)
How it was run: (§3)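 Human MAO-A and MAO-B inhibition, screened first at a test concentration of 10 µM.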

[10] = target: T8, Adenosine receptor A1 (Rattus norvegicus) (UniProt P25099); assay: Displacement of [3H]CCPA from adenosine A1 receptor in rat brain cortex relative to control; type: tissue-based; design: concentration or dose not given beside the values; conditions: concentration not given here; how it was run: as §2
T8 sequence (whole entry): T3 sequence (P25099 whole entry)

[11] = target: T9, Adenosine receptor A2b (Homo sapiens) (UniProt P29275); assay: Displacement of [3H]PSB-603 from human adenosine A2B receptor relative to control; design: concentration or dose not given beside the values; conditions: concentration not given here
T9 sequence (whole entry): T6 sequence (P29275 whole entry)

[12] = target: T10, MAO-A (amine oxidase [flavin-containing] A) (Homo sapiens, UniProt P21397); assay: Inhibition of human MAO-A at 10 uM relative to control; how it was run: as §3
T10 sequence (P21397 whole entry): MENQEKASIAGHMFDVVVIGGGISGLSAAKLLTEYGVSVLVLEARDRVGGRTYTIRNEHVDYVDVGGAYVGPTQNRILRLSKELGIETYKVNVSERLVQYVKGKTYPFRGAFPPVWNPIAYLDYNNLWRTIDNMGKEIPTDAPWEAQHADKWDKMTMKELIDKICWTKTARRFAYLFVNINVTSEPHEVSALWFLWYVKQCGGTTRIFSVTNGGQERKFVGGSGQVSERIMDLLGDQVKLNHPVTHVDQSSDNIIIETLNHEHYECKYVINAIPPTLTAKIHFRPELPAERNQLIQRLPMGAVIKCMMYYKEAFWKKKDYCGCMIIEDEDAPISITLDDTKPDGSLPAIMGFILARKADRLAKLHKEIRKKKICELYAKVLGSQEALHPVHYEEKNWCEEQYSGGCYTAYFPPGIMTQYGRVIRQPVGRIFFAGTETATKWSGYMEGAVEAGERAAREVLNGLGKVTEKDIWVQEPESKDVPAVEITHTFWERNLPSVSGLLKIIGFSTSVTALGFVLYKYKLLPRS

[13] = target: T11, Amine oxidase [flavin-containing] A (Homo sapiens, UniProt P21397); assay: Inhibition of human MAO-A; how it was run: as §3
T11 sequence (P21397 whole entry): T10 sequence (P21397 whole entry)

Adenosine receptor A2a (Homo sapiens, UniProt P29274), sequence (P29274 whole entry): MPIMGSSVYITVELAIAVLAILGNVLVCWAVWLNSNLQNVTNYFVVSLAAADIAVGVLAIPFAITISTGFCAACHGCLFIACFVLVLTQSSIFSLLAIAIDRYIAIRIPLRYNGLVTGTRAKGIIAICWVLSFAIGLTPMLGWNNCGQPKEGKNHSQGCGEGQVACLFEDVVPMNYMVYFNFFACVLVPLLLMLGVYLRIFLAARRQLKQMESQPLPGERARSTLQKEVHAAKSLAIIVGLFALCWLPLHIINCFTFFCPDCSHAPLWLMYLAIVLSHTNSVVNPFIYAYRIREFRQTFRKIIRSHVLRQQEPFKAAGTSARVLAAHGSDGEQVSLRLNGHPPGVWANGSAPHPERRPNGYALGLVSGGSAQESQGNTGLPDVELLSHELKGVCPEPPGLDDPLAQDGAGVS
Adenosine receptor A2a (Rattus norvegicus, UniProt P30543), sequence (P30543 whole entry): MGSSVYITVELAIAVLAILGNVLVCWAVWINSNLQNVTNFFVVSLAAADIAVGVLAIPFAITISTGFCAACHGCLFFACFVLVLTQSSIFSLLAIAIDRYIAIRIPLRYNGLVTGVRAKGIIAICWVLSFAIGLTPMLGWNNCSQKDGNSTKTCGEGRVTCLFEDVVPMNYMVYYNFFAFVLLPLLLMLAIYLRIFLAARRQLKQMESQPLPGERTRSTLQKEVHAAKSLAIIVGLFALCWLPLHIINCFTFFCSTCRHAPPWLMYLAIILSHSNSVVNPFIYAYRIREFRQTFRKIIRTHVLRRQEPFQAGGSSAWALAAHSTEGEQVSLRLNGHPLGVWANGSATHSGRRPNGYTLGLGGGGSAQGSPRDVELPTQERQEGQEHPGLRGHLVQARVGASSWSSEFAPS

C#CCn1c(=O)c2c(nc3n2CCCN3C2CCCCC2)n(C)c1=O
Ki [1]: 0.311 µM | IC50 [2]: > 10 µM | Ki [3]: > 10 µM | Ki [4]: 0.361 µM | Ki [5]: 0.515 µM | inhibition [6]: 25% | Ki [7]: 2.36 µM | Ki [8]: 17.1 µM | inhibition at 10 µM [9]: 26%

Cn1c(=O)c2c(nc3n2CCCN3c2ccc(Cl)c(Cl)c2)n(C)c1=O
inhibition [10]: 28% | inhibition [11]: 3% | IC50 [2]: 10 µM | Ki [3]: > 1 µM | Ki [4]: 4.7 µM | Ki [5]: > 10 µM | inhibition [6]: 12% | inhibition at 10 µM [12]: 12% | Ki [8]: > 1 µM | IC50 [13]: > 10 µM | inhibition at 10 µM [9]: 50%

CCn1c(=O)c2c(nc3n2CCCN3CCc2ccc(OC)c(OC)c2)n(CC)c1=O
inhibition [10]: 35% | inhibition [11]: 15% | IC50 [2]: 5.87 µM | Ki [3]: > 10 µM | Ki [4]: 1.88 µM | Ki [5]: > 10 µM | inhibition [6]: 32% | inhibition at 10 µM [12]: 4% | Ki [8]: > 1 µM | IC50 [13]: > 10 µM

CCn1c(=O)c2c(nc3n2CCCN3CCc2cc(OC)c(OC)c(OC)c2)n(CC)c1=O
inhibition [10]: 14% | inhibition [11]: 6% | IC50 [2]: > 10 µM | Ki [3]: > 10 µM | Ki [4]: 3.87 µM | Ki [5]: > 10 µM | inhibition [6]: 24% | Ki [8]: > 1 µM | inhibition at 10 µM [9]: 25%

CCCn1c(=O)c2c(nc3n2CCCN3CC(=O)N2CCN(Cc3ccccc3)CC2)n(CCC)c1=O
inhibition [10]: 17% | inhibition [11]: 0% | IC50 [2]: > 10 µM | Ki [3]: > 1 µM | Ki [4]: 8.22 µM | Ki [5]: > 1.5 µM | inhibition [6]: 28% | Ki [8]: > 1 µM | inhibition at 10 µM [9]: 15%

CCCn1c(=O)c2c(nc3n2CCCN3CC(=O)N2CCN(Cc3ccc(C(F)(F)F)cc3)CC2)n(CCC)c1=O
inhibition [10]: 23% | inhibition [11]: 15% | IC50 [2]: 2.98 µM | Ki [3]: 0.541 µM | Ki [4]: 7.31 µM | Ki [5]: > 1.5 µM | inhibition at 10 µM [12]: 5% | Ki [8]: > 1 µM | IC50 [13]: > 10 µM

Cn1c(=O)c2c(nc3n2CCCN3CCc2cccc(Cl)c2)n(C)c1=O
Ki [1]: 1.35 µM | inhibition [11]: 1% | IC50 [2]: 1.35 µM | Ki [3]: > 10 µM | Ki [4]: 0.166 µM | Ki [5]: 1.76 µM | inhibition [6]: 43% | inhibition at 10 µM [12]: -4% | Ki [8]: > 1 µM | IC50 [13]: > 10 µM

Cn1c(=O)c2c(nc3n2CCCN3CC(=O)N2CCN(Cc3ccccc3)CC2)n(C)c1=O
inhibition [10]: 0% | inhibition [11]: -7% | IC50 [2]: 10 µM | Ki [3]: > 0.3 µM | Ki [4]: 14 µM | Ki [5]: > 1.5 µM | inhibition [6]: 23% | inhibition at 10 µM [12]: 4% | Ki [8]: > 0.3 µM | IC50 [13]: > 10 µM | inhibition at 10 µM [9]: 55%

Cn1c(=O)c2c(nc3n2CCCN3CCc2ccc(Cl)c(Cl)c2)n(C)c1=O
Ki [1]: 5.25 µM | inhibition [11]: 10% | IC50 [2]: 0.0869 µM | Ki [3]: > 10 µM | Ki [4]: 0.78 µM | Ki [5]: 7.24 µM | inhibition [6]: 23% | inhibition at 10 µM [12]: -2% | Ki [8]: > 1 µM | IC50 [13]: > 10 µM

Cn1c(=O)c2c(nc3n2CCCN3CCc2ccc(Cl)cc2)n(C)c1=O
Ki [1]: 5.61 µM | inhibition [11]: 8% | IC50 [2]: 0.624 µM | Ki [3]: > 10 µM | Ki [4]: 0.515 µM | Ki [5]: 3.03 µM | inhibition [6]: 38% | inhibition at 10 µM [12]: 4% | Ki [8]: > 1 µM | IC50 [13]: > 10 µM

CCn1c(=O)c2c(nc3n2CCCN3c2ccc(O)cc2)n(CC)c1=O
inhibition [10]: 30% | inhibition [11]: 22% | IC50 [2]: 10 µM | Ki [3]: > 10 µM | Ki [4]: 10.9 µM | Ki [5]: > 10 µM | inhibition [6]: 29% | inhibition at 10 µM [12]: 11% | Ki [8]: > 1 µM | IC50 [13]: > 10 µM | inhibition at 10 µM [9]: 56%
